The values below come from publication PMC6438848 (Saudi Pharmaceutical Journal : SPJ, 2018).

Data set [1] relates to MCF-7 cells (human breast carcinoma). Description: In vitro antiproliferative assay. Particulars: for IC50: Homo sapiens, MCF7, 72 h, read-out: IC50 ± SD. Format: cell-based.
Data set [2] can be described thus: Determination of lipophilicity by RP UPLC. The class given is physicochemical. Particulars: for -S (slope of the regression curve): log k = log kw + SΦ; for log kw (capacity factor of the analyte in pure water): Kinetex C18, methanol 0.65-0.95 v/v, 25 °C. An outline of the steps:
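Kinetex C18 column (150 × 4.6 mm, 2.6 µm) on a UPLC with UV detection at 254 nm. Test compound was dissolved in methanol at 10 µg/ml. Isocratic methanol fractions ran at 0.5 ml/min and 25 °C. Dead time was taken from uracil. log k was regressed linearly on methanol fraction Φ (Soczewiński–Wachtmeister), giving log kw as the intercept and S as the slope.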

Data set [3] has as its system Du-145 cells (human prostate carcinoma). Description: In vitro antiproliferative assay. The class given is cell-based. As to conditions: for IC50: Homo sapiens, DU-145, 72 h, read-out: IC50 ± SD.
For data set [4], the system named is MV-4-11 cells (biphenotypic B myelomonocytic leukemia). Description: In vitro antiproliferative assay. The class given is cell-based, human. Particulars: for IC50: Homo sapiens, MV4-11, 72 h, read-out: IC50 ± SD.
Data set [5] has as its system HT-29 cells (human colon adenocarcinoma). Description: In vitro antiproliferative assay. Format: cell-based. Particulars: for IC50: Homo sapiens, HT-29, 72 h, read-out: IC50 ± SD.
In data set [6] the test system is MCF-10A normal human mammary gland epithelial cells. The experiment in a line: cells. Particulars: for IC50: Homo sapiens, MCF-10A, 72 h, read-out: IC50 ± SD; for cytotoxic activity against MCF-10A, times lower than against cancer cell lines: MCF-10A vs MCF-7, JURKAT, HT-29, Hep-G2, HeLa, Du-145, DAUDI; for cytotoxic activity against MCF-10A, times lower than against cancer cells: MCF-10A vs MV4-11 (cancer cell lines). The class given is cell-based.

The subject of data set [7] is JURKAT cells (human leukemic T-cell lymphoblast). Description: In vitro antiproliferative assay. The class given is cell-based. As to conditions: for IC50: Homo sapiens, Jurkat, 72 h, read-out: IC50 ± SD.
The test system of data set [8] is HeLa cells (human cervical carcinoma). Description: In vitro antiproliferative assay. The class given is cell-based. Particulars: for IC50: Homo sapiens, 72 h, read-out: IC50 ± SD.
For data set [9], the system named is Hep-G2 cells (human hepatocellular carcinoma). The experiment in a line: In vitro antiproliferative assay. As to conditions: for IC50: Homo sapiens, HepG2, 72 h, read-out: IC50 ± SD. Format: cell-based.
For data set [10], the system named is DAUDI cells (Burkitt lymphoma). Description: In vitro antiproliferative assay. Particulars: for IC50: Homo sapiens, Daudi, 72 h, read-out: IC50 ± SD. Format: cell-based, human.
In data set [11] the test system is human cancer cell lines (MV-4-11, MCF-7, JURKAT, HT-29, Hep-G2, HeLa, Du-145, DAUDI). The experiment in a line: In vitro antiproliferative assay, summary over several cancer cell lines. As to conditions: read-out: IC50 values in relation to other cell lines. The class given is cell-based.

The term IC50 denotes the concentration at which inhibition is half-maximal. Take `CC(=O)c1ccc([N+]2=NN(CCCl)CC2)cc1.[Cl-]` [2a, 3-(4-Acetylphenyl)-1-(2-chloroethyl)-4,5-dihydro-1H-1,2,3-triazol-3-ium chloride]: the IC50 in data set [1] is 45.1 ± 1.65 µg/mL; in [3] it was 89 ± 9.31 µg/mL; in data set [4] it was 13.4 ± 5.94 µg/mL; in [5] it was 49.3 ± 17.4 µg/mL; in data set [6], 80 ± 8.43 µg/mL; in [7], 66.2 ± 13.4 µg/mL. Also, the values for the IC50 in [8] and in [9] were 39.4 ± 9.77 µg/mL and 38.5 ± 12.3 µg/mL, respectively. Besides, the “Φ0 lipophilicity parameter (−log kw/S)” value in [2] is given as 1.958. The “-S (slope of the regression curve)” value in data set [2] worked out at 0.755.

`ClCCN1CC[N+](c2ccccc2)=N1.[Cl-]` [2b, 1-(2-Chloroethyl)-3-phenyl-4,5-dihydro-1H-1,2,3-triazol-3-ium chloride]: the IC50 in [1] stood at 50.4 ± 8.08 µg/mL; in data set [10] it was 40.2 ± 4.29 µg/mL; in data set [4], 44.6 ± 4.37 µg/mL; in data set [5], 48.9 ± 18.7 µg/mL; in data set [7] it was 68.5 ± 6.36 µg/mL; in [8], 39.4 ± 11.5 µg/mL. For the same molecule, the IC50 in data set [9] amounted to 37.9 ± 17.1 µg/mL. For the same molecule, the “Φ0 lipophilicity parameter (−log kw/S)” value in data set [2] is listed as 1.519. The “log kw (capacity factor of the analyte in pure water)” value in [2] is −2.002. Further, the “-S (slope of the regression curve)” value in data set [2] came out at 1.318.

With `Cc1ccc([N+]2=NN(CCCl)CC2)cc1.[Cl-]` [2c, 1-(2-Chloroethyl)-3-p-tolyl-4,5-dihydro-1H-1,2,3-triazol-3-ium chloride], the IC50 in [1] is 19.8 ± 3.02 µg/mL; in [3], 36.4 ± 5.29 µg/mL; in [11] it was 12.5 to 36.4 µg/mL; in data set [10], 4.91 ± 1.53 µg/mL; in [4], 5.42 ± 2.52 µg/mL; in [5] it was 16.2 ± 7.37 µg/mL. The IC50 amounted to 61.6 ± 13.1 µg/mL in data set [6], 13.1 ± 0.503 µg/mL in data set [7], 18.1 ± 7.04 µg/mL in data set [8] and 23.8 ± 5.36 µg/mL in data set [9]. Besides, the “Φ0 lipophilicity parameter (−log kw/S)” value in [2] was 1.338. Besides, in data set [2], the “-S (slope of the regression curve)” value came to 2.000. Moreover, in data set [6], the “cytotoxic activity against MCF-10A, times lower than against cancer cell lines” value is 1–5 times. The “cytotoxic activity against MCF-10A, times lower than against cancer cells” value in data set [6] is reported as 6–11 times.

For the molecule `FC(F)(F)c1cccc([N+]2=NN(CCCl)CC2)c1.[Cl-]` [2d, 1-(2-Chloroethyl)-3-(3-(trifluoromethyl)phenyl)-4,5-dihydro-1H-1,2,3-triazol-3-ium chloride], the IC50 in data set [1] was 16.5 ± 4.14 µg/mL; in data set [3], 30.9 ± 3.15 µg/mL; in [11], 12.5 to 36.4 µg/mL; in [10], 17.6 ± 2.29 µg/mL; in [4] it was 5.59 ± 3.03 µg/mL; in data set [5] it was 31.7 ± 5.45 µg/mL. Moreover, the IC50 in [6] is 32.6 ± 2.79 µg/mL; in data set [7], 24.3 ± 1.22 µg/mL; in data set [8] it was 22.7 ± 2.98 µg/mL; in [9] it was 14.9 ± 1.08 µg/mL. Further, the “Φ0 lipophilicity parameter (−log kw/S)” value in data set [2] is on record as 1.204. The “log kw (capacity factor of the analyte in pure water)” value in [2] was −3.373. Moreover, the “-S (slope of the regression curve)” value in [2] is on record as 2.802. Further, in data set [6], the “cytotoxic activity against MCF-10A, times lower than against cancer cell lines” value was 1–5 times. In data set [6], the “cytotoxic activity against MCF-10A, times lower than against cancer cells” value is 6–11 times.

Consider `ClCCN1CC[N+](c2ccc(Cl)cc2)=N1.[Cl-]` [2e, 1-(2-Chloroethyl)-3-(4-chlorophenyl)-4,5-dihydro-1H-1,2,3-triazol-3-ium chloride], for which the IC50 was 15.1 ± 2.77 µg/mL in data set [1]; 30.1 ± 10.2 µg/mL in data set [3]; 12.5 to 36.4 µg/mL in [11]; 13.6 ± 3.66 µg/mL in [10]; 7.69 ± 3.17 µg/mL in [4]; 31.9 ± 8.14 µg/mL in [5]. Also, the IC50 in data set [6] worked out at 49.3 ± 15.5 µg/mL; in [7], 13.6 ± 3 µg/mL; in data set [8], 12.5 ± 2.23 µg/mL; in data set [9], 14.9 ± 4.66 µg/mL. The “Φ0 lipophilicity parameter (−log kw/S)” value in data set [2] is 1.196. In data set [2], the “log kw (capacity factor of the analyte in pure water)” value is listed as −3.503. In addition, the “-S (slope of the regression curve)” value in [2] was found to be 2.928. The “cytotoxic activity against MCF-10A, times lower than against cancer cell lines” value in [6] is listed as 1–5 times. Also, the “cytotoxic activity against MCF-10A, times lower than against cancer cells” value in data set [6] was 6–11 times.

Take `CCOC(=O)c1ccc([N+]2=NN(CCCl)CC2)cc1.[Cl-]` [2f, 1-(2-Chloroethyl)-3-(4-(ethoxycarbonyl)phenyl)-4,5-dihydro-1H-1,2,3-triazol-3-ium chloride]: the IC50 in data set [1] was found to be 20.9 ± 2.19 µg/mL; in data set [3], 22.8 ± 10.1 µg/mL; in data set [10], 61.9 ± 24.8 µg/mL; in data set [4] it was 6.16 ± 1.76 µg/mL; in data set [5] it was 5.59 ± 0.632 µg/mL; in [6], 42 ± 17.3 µg/mL. Also, the IC50 in [7] amounted to 36 ± 7.11 µg/mL; in [8] it was 23.5 ± 3.32 µg/mL; in data set [9], 27.8 ± 10.1 µg/mL. The “Φ0 lipophilicity parameter (−log kw/S)” value in data set [2] was 1.301. Besides, in data set [2], the “-S (slope of the regression curve)” value came to 2.259. For the same molecule, the “cytotoxic activity against MCF-10A, times lower than against cancer cells” value in [6] is 6–11 times.

On to `O=[N+]([O-])c1ccc([N+]2=NN(CCCl)CC2)cc1.[Cl-]` [2g, 1-(2-Chloroethyl)-3-(4-nitrophenyl)-4,5-dihydro-1H-1,2,3-triazol-3-ium chloride], for which the IC50 in [1] stood at 23.9 ± 7.48 µg/mL; in data set [3], 34.1 ± 1.35 µg/mL; in data set [4], 14.1 ± 7.75 µg/mL; in data set [5] it was 47.6 ± 3.42 µg/mL; in data set [6], 36.6 ± 9.52 µg/mL; in data set [7], 49.1 ± 14.1 µg/mL. In addition, the IC50 in data set [8] was found to be 29 ± 5.35 µg/mL; in data set [9], 32.1 ± 1.4 µg/mL. Also, the “Φ0 lipophilicity parameter (−log kw/S)” value in [2] is reported as 2.532. In addition, the “-S (slope of the regression curve)” value in data set [2] was 0.594.

Take `Fc1ccc([N+]2=NN(CCCl)CC2)cc1.[Cl-]` [2i, 1-(2-Chloroethyl)-3-(4-fluorophenyl)-4,5-dihydro-1H-1,2,3-triazol-3-ium chloride]: the IC50 came out at 61.4 ± 21.8 µg/mL in [1]; 75.6 ± 17.8 µg/mL in [10]; 51.4 ± 11.9 µg/mL in data set [4]; 51.3 ± 14.7 µg/mL in data set [8]; 70.2 ± 13.9 µg/mL in data set [9]. The “Φ0 lipophilicity parameter (−log kw/S)” value in [2] amounted to 1.824. Also, the “log kw (capacity factor of the analyte in pure water)” value in data set [2] is reported as −1.873. Also, the “-S (slope of the regression curve)” value in data set [2] stood at 1.027.

Regarding `N.N.[Cl][Pt][Cl]` [cis-platin, reference compound], the “IC50 ± SD” value amounted to 1.73 ± 0.443 µg/mL in data set [1] (MCF-7, 72 h exposure, SRB); 0.59 ± 0.086 µg/mL in data set [3] (Du-145, 72 h exposure, SRB); 1.07 ± 0.208 µg/mL in [10] (DAUDI, 72 h exposure, MTT); 0.76 ± 0.184 µg/mL in data set [4] (MV-4-11, 72 h exposure, MTT); 3.63 ± 0.715 µg/mL in [5] (HT-29, 72 h exposure, SRB); 4.65 ± 1.171 µg/mL in [6] (MCF-10A normal cells, 72 h exposure, SRB). Besides, the “IC50 ± SD” value was 0.24 ± 0.056 µg/mL in [7] (JURKAT, 72 h exposure, MTT); 0.37 ± 0.137 µg/mL in data set [8] (72 h exposure, SRB); 0.68 ± 0.147 µg/mL in data set [9] (Hep-G2, 72 h exposure, SRB).
